Published values collected from several papers.
Compare with care: the assays were run in different laboratories.
CYP2D6: Cytochrome P450 2D6 (CYP2D6, Homo sapiens, UniProt P10635)
Dihydroorotate dehydrogenase (quinone), mitochondrial: Dihydroorotate dehydrogenase (quinone), mitochondrial (Rattus norvegicus, UniProt Q63707)

| target | test | system | setting | measurement | result | SMILES |
| --- | --- | --- | --- | --- | --- | --- |
| Ubiquitin carboxyl-terminal hydrolase 7 (USP7, Homo sapiens, UniProt Q93009) | binding, SPR | – | – | Kd | 0.0001 µM | O=C1CCC(=O)N1Cc1cc2nccc(-c3cc(Cl)cc4c3N([C@@H]3CNC5(CCC5)C3)CCC4)c2s1 |
| CYP2D6 | enzyme activity, inhibitor | human, liver microsomes | pH 7.4 | Ki | 8.66 µM | COc1cc(O)c2c(c1)C(=O)c1cc(C)cc(O)c1C2=O |
| Sodium-dependent neutral amino acid transporter B(0)AT1 (SLC6A19, Homo sapiens, UniProt Q695T7) | transporter uptake, inhibitor, radiometric | – | – | IC50 | 0.84 µM | CCNC(=O)/C=C/c1cccc(Br)c1 |
| DDB1- and CUL4-associated factor 1 (DCAF1, Homo sapiens, UniProt Q9Y4B6) | binding, SPR | – | – | Kd | 0.0152 µM | C[C@@H]1CN(c2ccc(-c3cc(C(=O)NCCCNC(=O)/C=C/c4[nH]cc(C(=O)N[C@@H](CC(N)=O)c5ccc(F)c(Cl)c5)c4-c4ccc(Cl)cc4F)ccc3F)cc2NC(=O)c2c[nH]c(=O)cc2C(F)(F)F)C[C@H](C)N1C |
| CYP2D6 | enzyme activity, inhibitor | human, liver microsomes | – | Ki | 26.4 µM | C=C(F)C(=O)N1CCN(c2nc(OC[C@@H]3CCCN3C)nc3c2CCN(c2cccc4cccc(Cl)c24)C3)C[C@@H]1CC#N |
| Dihydroorotate dehydrogenase (quinone), mitochondrial | enzyme activity, inhibitor, absorbance | – | – | IC50 | > 30 µM | Cn1nc2c(=O)n(C3CC3)ncc2c1[C@](O)(c1cnc(C(F)(F)F)c(Cl)c1)C(F)(F)F |
| Alpha-1B adrenergic receptor (ADRA1B, Homo sapiens, UniProt P35368) | ligand displacement in cells | – | – | Ki | 0.155 µM | Cc1ccc2[nH]c(=O)c(CNC3CCCCC3)cc2c1 |
| Calmodulin-domain protein kinase 1, putative (Cryptosporidium parvum, UniProt A3FQ16) | enzyme activity, inhibitor | – | – | IC50 | > 1 µM | Cc1ccc(C(=O)Nc2ccc(CN3CCN(C)CC3)c(C(F)(F)F)c2)cc1C#Cc1cnc2cccnn12 |
| Dihydroorotate dehydrogenase (quinone), mitochondrial | enzyme activity, inhibitor, absorbance | – | – | IC50 | 6.2 µM | Cn1nc2c(=O)n(C3CC3)ncc2c1[C@](N)(c1ccc(C(F)(F)F)c(Cl)c1)C1CC1 |
| Prolyl endopeptidase (PREP, Homo sapiens, UniProt P48147) | enzyme activity, inhibitor, fluorescence | – | – | IC50 | 14 µM | Cc1nn(CCc2ccccc2)c2ncc(C(=O)NCc3cccnc3)c(Cl)c12 |
| Histone deacetylase 3 (HDAC3, Homo sapiens, UniProt O15379) | enzyme activity, inhibitor | – | – | IC50 | 0.716 µM | Nc1ccccc1NC(=O)c1ccc(CNc2ccc(NC3=C(Cl)C(=O)c4cccnc4C3=O)cc2)cc1 |
| Dihydroorotate dehydrogenase (quinone), mitochondrial | enzyme activity, inhibitor, absorbance | – | – | IC50 | 16 µM | Cn1nc2c(=O)n(C3CC3)ccc2c1[C@](O)(c1cnc(C(F)(F)F)c(Cl)c1)C(F)(F)F |
